{"source": "ChEMBL document CHEMBL4033704", "about": "“Discovery, synthesis, and structure-activity relations of 3,4-dihydro-1H-spiro(naphthalene-2,2'-piperidin)-1-ones as potassium-competitive acid blockers” (Bioorg Med Chem, 2017)", "key": {"[1]": {"test": "Inhibition of potassium-stimulated hydrogen potassium ATPase in pig gastric mucosal microsomal fraction assessed as reduction in liberated inorganic phosphate level after 30 mins in presence of KCl by malachite green staining based colorimetric method", "design": "species or system Sus scrofa", "summary_of_the_method": "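Gastric mucosal microsomal fraction prepared from pig stomach; assay run at pH 6.5. Inhibition expressed as percent of K⁺-stimulated H⁺,K⁺-ATPase activity in control. IC50 obtained by sigmoidal dose-response fitting.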"}, "Rattus norvegicus [2]": {"system": "Rattus norvegicus", "test": "Inhibition of histamine-stimulated gastric acid secretion in Jcl:Sprague-Dawley rat at 1 mg/kg, iv pretreated for 3 mins followed by histamine.2HCl stimulation measured after 3 hrs by titration method relative to control", "type": "functional", "summary_of_the_method": "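Anesthetized rats given compound intravenously at 1, 3 or 10 mg/kg, then histamine. Gastric contents collected and centrifuged at 3000 rpm for 10 min; volume measured. Acid concentration determined by automatic titration to pH 7.0 with 0.1 mol/L NaOH. Total acid output over 3 h (μEq/3 h) compared against vehicle to give percent inhibition.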"}, "Stomach": {"system": "Stomach", "test": "AUC (0 to 24 hrs) in Jcl:Sprague-Dawley rat stomach at 0.2 mg/kg, iv by LC/MS/MS analysis", "type": "ADME, organism-based", "design": "dose 0.2 mg/kg, time < 24 hr, route intravenous", "conditions": "in vivo", "summary_of_the_method": "(§1)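 Rats dosed intravenously at 0.2 mg/kg, given as free compound. Blood and stomach sampled 10 min, 1, 4 and 24 h after dosing. Compound levels measured by LC/MS/MS. AUC0-24h calculated from these four time points (plasma ng·h/mL, stomach ng·h/g).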"}, "Rattus norvegicus [3]": {"system": "Rattus norvegicus", "test": "Inhibition of histamine-induced acid secretion in rat assessed as increase in pH of gastric perfusate at 3 mg/kg, iv measured after 5 hrs", "type": "functional", "summary_of_the_method": "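Anesthetized rats given intravenous infusion of histamine 2HCl via cervical vein at 8 mg/kg/h; gastric perfusate pH monitored. Once pH stabilized, test compound or vehicle given intravenously. Perfusate pH then recorded for 5 h after dosing.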"}, "[4]": {"test": "AUC (0 to 24 hrs) in Jcl:Sprague-Dawley rat plasma at 0.2 mg/kg, iv by LC/MS/MS analysis", "type": "ADME, organism-based", "design": "time < 24 hr, dose 0.2 mg/kg, route intravenous", "summary_of_the_method": "as §1"}, "[5]": {"test": "Lipophilicity, log D of the compound", "type": "physicochemical", "conditions": "octanol/water"}, "Rattus norvegicus [6]": {"system": "Rattus norvegicus", "test": "Inhibition of histamine-stimulated gastric acid secretion in Jcl:Sprague-Dawley rat at 10 mg/kg, iv pretreated for 3 mins followed by histamine.2HCl stimulation measured after 3 hrs by titration method relative to control", "type": "functional"}, "[7]": {"test": "Inhibition of sodium and potassium-activated sodium potassium ATPase in porcine cerebral cortex assessed as reduction in liberated inorganic phosphate level after 30 mins in presence of sodium and potassium by malachite green staining based colorimetric method", "design": "species or system Sus scrofa"}, "Sus scrofa": {"species": "Sus scrofa", "test": "Selectivity ratio of IC50 for sodium and potassium-activated sodium potassium ATPase in porcine cerebral cortex to IC50 for potassium-stimulated hydrogen potassium ATPase in pig gastric mucosal microsomal fraction"}}, "data": [{"smiles": "Cc1ccccc1CCN1CCCCC12CCc1cc(-c3ccccc3)ccc1C2=O", "note": "(racemic)", "values": [{"measurement": "IC50", "setting": "[1]", "value": "> 10", "unit": "µM"}]}, {"smiles": "COc1ccc2c(c1)CC[C@@]1(CCCCN1CCc1ccccc1OC)C2=O", "values": [{"measurement": "IC50", "setting": "[1]", "value": 0.083, "unit": "µM"}]}, {"smiles": "COc1ccc2c(c1)CC[C@@]1(CCCCN1CCc1cccc(F)c1)C2=O", "values": [{"measurement": "IC50", "setting": "[1]", "value": 0.37, "unit": "µM"}]}, {"smiles": "COc1ccc2c(c1)CCC1(CCCCN1CC(C)c1ccccc1)C2=O", "note": "(configuration not stated)", "values": [{"measurement": "IC50", "setting": "[1]", "value": 0.3, "unit": "µM"}]}, {"smiles": "CC(=O)Nc1ccc2c(c1)CC[C@@]1(CCCCN1CCc1ccccc1C)C2=O", "values": [{"measurement": "IC50", "setting": "[1]", "value": 0.031, "unit": "µM"}, {"measurement": "inhibition in vivo at 1 mg/kg", "setting": "Rattus norvegicus [2]", "value": 95, "unit": "%"}, {"measurement": "AUC", "setting": "Stomach", "value": 15131, "unit": "ng·h/g"}, {"measurement": "pH", "setting": "Rattus norvegicus [3]", "value": 6}, {"measurement": "AUC(0-t) at 24 h", "setting": "[4]", "value": 0.068, "unit": "µg·h/mL"}, {"measurement": "logD", "setting": "[5]", "value": 3.56}]}, {"smiles": "COc1ccc2c(c1)CCC1(CCCCN1CCc1ccccc1C)C2=O", "note": "(configuration not stated)", "values": [{"measurement": "IC50", "setting": "[1]", "value": 0.082, "unit": "µM"}]}, {"smiles": "COc1ccc2c(c1)CCC1(CCCCN1Cc1ccccc1)C2=O", "note": "(configuration not stated)", "values": [{"measurement": "IC50", "setting": "[1]", "value": "> 10", "unit": "µM"}]}, {"smiles": "COc1ccc2c(c1)CCC1(CCCCN1CC(=O)c1ccccc1)C2=O", "note": "(configuration not stated)", "values": [{"measurement": "IC50", "setting": "[1]", "value": "> 10", "unit": "µM"}]}, {"smiles": "COc1ccc2c(c1)CCC1(CCCCN1CCCc1ccccc1)C2=O", "note": "(configuration not stated)", "values": [{"measurement": "IC50", "setting": "[1]", "value": 0.89, "unit": "µM"}]}, {"smiles": "COc1ccc2c(c1)CCC1(CCCCN1CCc1c(C)cc(C)cc1C)C2=O", "note": "(configuration not stated)", "values": [{"measurement": "IC50", "setting": "[1]", "value": 0.14, "unit": "µM"}]}, {"smiles": "COc1ccc2c(c1)CCC1(CCCCN1CCc1ccccc1Cl)C2=O", "note": "(configuration not stated)", "values": [{"measurement": "IC50", "setting": "[1]", "value": 0.17, "unit": "µM"}]}, {"smiles": "COc1ccc2c(c1)CCC1(CCCCN1CCc1ccccc1)C2=O", "note": "(configuration not stated)", "values": [{"measurement": "IC50", "setting": "[1]", "value": 0.29, "unit": "µM"}]}, {"smiles": "COc1cccc2c1C(=O)C1(CCCCN1CCc1ccccc1C)CC2", "note": "(configuration not stated)", "values": [{"measurement": "IC50", "setting": "[1]", "value": 0.29, "unit": "µM"}]}, {"smiles": "CC(=O)Nc1ccc2c(c1)CC[C@]1(CCCCN1CCc1ccccc1C)C2=O", "values": [{"measurement": "IC50", "setting": "[1]", "value": "> 10", "unit": "µM"}]}, {"smiles": "COc1ccc2c(c1)CC[C@]1(CCCCN1CCc1ccccc1C)C2=O", "values": [{"measurement": "IC50", "setting": "[1]", "value": "> 10", "unit": "µM"}]}, {"smiles": "COc1ccc2c(c1)CC[C@@]1(CCCCN1CCc1ccc(F)cc1)C2=O", "values": [{"measurement": "IC50", "setting": "[1]", "value": 0.064, "unit": "µM"}]}, {"smiles": "COc1ccc(CCN2CCCC[C@@]23CCc2cc(OC)ccc2C3=O)cc1", "values": [{"measurement": "IC50", "setting": "[1]", "value": 1.8, "unit": "µM"}]}, {"smiles": "COc1ccc2c(c1)CCC1(CCCCN1CCCCc1ccccc1)C2=O", "note": "(configuration not stated)", "values": [{"measurement": "IC50", "setting": "[1]", "value": "> 10", "unit": "µM"}]}, {"smiles": "CC(=O)Nc1ccc2c(c1)CCC1(CCCCN1CCc1ccccc1C)C2=O", "note": "(racemic)", "values": [{"measurement": "IC50", "setting": "[1]", "value": 0.045, "unit": "µM"}]}, {"smiles": "O=C1c2cccc3[nH]cc(c23)CC12CCCCN2CCc1ccccc1", "note": "(configuration not stated)", "values": [{"measurement": "inhibition in vivo at 10 mg/kg", "setting": "Rattus norvegicus [6]", "value": 71, "unit": "%"}, {"measurement": "IC50", "setting": "[1]", "value": 1.6, "unit": "µM"}, {"measurement": "IC50", "setting": "[7]", "value": "> 10", "unit": "µM"}, {"measurement": "AUC", "setting": "Stomach", "value": 1171, "unit": "ng·h/g"}, {"measurement": "AUC(0-t) at 24 h", "setting": "[4]", "value": 0.071, "unit": "µg·h/mL"}, {"measurement": "Ratio IC50", "setting": "Sus scrofa", "value": "> 100"}]}, {"smiles": "COc1cccc(CCN2CCCC[C@@]23CCc2cc(OC)ccc2C3=O)c1", "values": [{"measurement": "IC50", "setting": "[1]", "value": 1.1, "unit": "µM"}]}, {"smiles": "O=C1c2ccccc2CCC12CCCCN2CCc1ccccc1", "note": "(configuration not stated)", "values": [{"measurement": "IC50", "setting": "[1]", "value": 1, "unit": "µM"}]}, {"smiles": "COc1ccc2c(c1)CC[C@@]1(CCCCN1CCc1ccccc1C)C2=O.Cl", "values": [{"measurement": "IC50", "setting": "[1]", "value": 0.046, "unit": "µM"}, {"measurement": "inhibition in vivo at 1 mg/kg", "setting": "Rattus norvegicus [2]", "value": 87, "unit": "%"}, {"measurement": "IC50", "setting": "[7]", "value": "> 10", "unit": "µM"}, {"measurement": "AUC", "setting": "Stomach", "value": 3035, "unit": "ng·h/g"}, {"measurement": "AUC(0-t) at 24 h", "setting": "[4]", "value": 0.074, "unit": "µg·h/mL"}]}, {"smiles": "COc1ccc2c(c1)CC[C@]1(CCCCN1CCc1ccc(F)cc1)C2=O", "values": [{"measurement": "IC50", "setting": "[1]", "value": "> 10", "unit": "µM"}]}, {"smiles": "COc1ccc2c(c1)CCC1(CCCCN1CCc1ccc(F)cc1)C2=O", "note": "(configuration not stated)", "values": [{"measurement": "IC50", "setting": "[1]", "value": 0.087, "unit": "µM"}]}, {"smiles": "COc1ccc2c(c1)CCC1(CCCCN1CCc1ccc(F)cc1C)C2=O", "note": "(configuration not stated)", "values": [{"measurement": "IC50", "setting": "[1]", "value": 0.057, "unit": "µM"}]}, {"smiles": "COc1ccc2c(c1)C(=O)C1(CCCCN1CCc1ccccc1C)CC2", "note": "(racemic)", "values": [{"measurement": "IC50", "setting": "[1]", "value": 0.27, "unit": "µM"}]}, {"smiles": "COc1ccc2c(c1)CC[C@@]1(CCCCN1CCc1ccccc1F)C2=O", "values": [{"measurement": "IC50", "setting": "[1]", "value": 0.16, "unit": "µM"}]}, {"smiles": "Cc1ccccc1CCN1CCCCC12CCc1ccccc1C2=O", "note": "(racemic)", "values": [{"measurement": "IC50", "setting": "[1]", "value": 0.29, "unit": "µM"}]}, {"smiles": "COc1ccc2c(c1)CCC1(CCCCN1C(=O)Cc1ccccc1)C2=O", "note": "(configuration not stated)", "values": [{"measurement": "IC50", "setting": "[1]", "value": "> 10", "unit": "µM"}]}, {"smiles": "Cc1ccccc1CCN1CCCCC12CCc1cc(C#N)ccc1C2=O", "note": "(racemic)", "values": [{"measurement": "IC50", "setting": "[1]", "value": "> 10", "unit": "µM"}]}, {"smiles": "COc1cccc2c1CCC1(CCCCN1CCc1ccccc1C)C2=O", "note": "(configuration not stated)", "values": [{"measurement": "IC50", "setting": "[1]", "value": 0.3, "unit": "µM"}]}, {"smiles": "COc1ccc2c(c1)CCC1(CCCCN1c1ccccc1)C2=O", "note": "(configuration not stated)", "values": [{"measurement": "IC50", "setting": "[1]", "value": "> 10", "unit": "µM"}]}]}
